We go through one molecule from ChEMBL document CHEMBL1133649, “Development of peptide 3D structure mimetics: rational design of novel peptoid cholecystokinin receptor antagonists” (J Med Chem, 2000).

Structures are written as SMILES.

Assay [1] concerns the target T1, Gastrin/cholecystokinin type B receptor (Mus musculus) (UniProt P56481).
T1 sequence (whole entry): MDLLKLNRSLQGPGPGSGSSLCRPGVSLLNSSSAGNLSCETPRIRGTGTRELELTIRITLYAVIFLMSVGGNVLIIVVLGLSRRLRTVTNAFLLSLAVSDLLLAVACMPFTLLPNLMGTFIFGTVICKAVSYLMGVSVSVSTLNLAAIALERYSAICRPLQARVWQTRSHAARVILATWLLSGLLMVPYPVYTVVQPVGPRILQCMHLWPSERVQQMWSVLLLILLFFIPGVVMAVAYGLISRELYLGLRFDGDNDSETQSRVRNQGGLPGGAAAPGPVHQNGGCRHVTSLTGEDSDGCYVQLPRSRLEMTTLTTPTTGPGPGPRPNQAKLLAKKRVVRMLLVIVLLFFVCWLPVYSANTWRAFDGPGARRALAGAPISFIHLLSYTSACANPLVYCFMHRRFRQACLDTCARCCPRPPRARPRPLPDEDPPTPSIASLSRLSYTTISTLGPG
Put plainly: Percent maximal response at Cholecystokinin type B receptor relative to a pentagastrin control. Format: functional. The method, boiled down: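 Mouse isolated lumen-perfused stomach (male CD1, 18 h fasted) with 0.3 mM IBMX serosally and 90 min stabilization. Acid secretion read as change in perfusate pH from basal before the first agonist addition. Concentration-effect curves were fitted to the Hill equation. α is the maximal response as a percentage of a pentagastrin control, mean of at least six experiments. Single concentration 1 × 10^-5 M.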

Assay [2] concerns the target T2, Cholecystokinin receptor type A (Cavia porcellus) (UniProt Q63931).
T2 sequence (whole entry): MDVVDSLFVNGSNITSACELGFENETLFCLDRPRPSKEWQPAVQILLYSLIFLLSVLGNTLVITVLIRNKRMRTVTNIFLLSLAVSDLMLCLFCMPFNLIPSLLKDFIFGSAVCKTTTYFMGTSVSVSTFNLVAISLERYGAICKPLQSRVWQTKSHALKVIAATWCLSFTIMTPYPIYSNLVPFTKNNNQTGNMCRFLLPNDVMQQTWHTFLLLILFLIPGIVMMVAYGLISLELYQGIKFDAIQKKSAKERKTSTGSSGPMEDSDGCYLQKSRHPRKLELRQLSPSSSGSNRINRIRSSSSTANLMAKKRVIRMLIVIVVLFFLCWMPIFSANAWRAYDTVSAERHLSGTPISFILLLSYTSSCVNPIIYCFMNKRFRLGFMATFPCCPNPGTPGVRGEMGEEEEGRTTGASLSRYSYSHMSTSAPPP
Briefly: Tested for affinity on Cholecystokinin type A receptor in the in vitro guinea pig gallbladder with respect to the shift of the CCK-8S dose response curve. The method, boiled down:
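Guinea-pig gall bladder muscle strips held in organ baths under a single 1 g load, allowed to relax to a stable baseline, washed twice. Isometric force recorded continuously. Test compound or vehicle was incubated 1 h, then a single cumulative CCK-8S E/[A] curve was obtained. pKB came from the curve shift. Mean of at least six experiments ± SEM; at least eight preparations run per assay in randomized blocks.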

In the case of `CC(C)(C)OC(=O)N[C@@H](Cc1c[nH]c2ccccc12)C(=O)N[C@H](Cc1ccc2ccccc2c1)C(=O)N[C@H](CC(=O)O)C(=O)N[C@@H](Cc1ccc(Cl)cc1)C(N)=O`, in assay [1], the Response worked out at 74%. For the same molecule, the KBp in assay [2] came out at 5.9.
